Measurements pooled from the literature.
Lines come from different studies, so protocols differ.
Medium: plasma
Route: oral

`CO[C@H]1CC[C@H](N2C(=O)CNc3ncc(-c4ccc(C(C)(C)O)nc4)nc32)CC1` gave an AUC(0-inf) of 1690 ng·h/mL (human; 45 mg; patients).
`CC(C)n1cc(C#N)c2cc(-n3cc(C(=O)O)cn3)ccc21` gave an AUC(0-inf) of 5190 ng·h/mL (human; 25 mg; single dose, fasted, healthy volunteers).
`COc1ccc([C@@H]2CN(C(=O)[C@@H](O)CO)C[C@@]2(C)[C@@H](C)O)cc1OC1CN(c2ccc(C)cn2)C1` has an AUC(0-inf) of 524 ng·h/mL (human; 1.5 mg; single dose, healthy volunteers).
`C[C@@]1(c2cc(NC(=O)c3ccc(C#N)cn3)ccc2F)C=CSC(N)=N1` has an AUC(0-inf) of 14500 ng·h/mL (human; 150 mg; single dose).
For `CC(C)(O)c1ccccc1-c1ccc2[nH]c(/C=C/c3ccc(C(F)(F)F)cc3)nc2c1`, the AUC(0-inf) was 876 ng·h/mL (male human; 5 mg; single dose, fasted).
The AUC(0-inf) of `CC(C)(Sc1ccncc1-c1ccc(C#N)c2ccccc12)C(=O)O` is reported as 415 ng·h/mL (male human; 20 mg; single dose, fed, healthy volunteers).
`Cn1cc(-c2ccc(S(=O)(=O)[C@@H]3C[C@@H](C(=O)NC4(C#N)CC4)N(C(=O)C4(C(F)(F)F)CC4)C3)c(C(F)(F)F)c2)cn1` gave an AUC(0-inf) of 229 ng·h/mL (human; 3 mg; single dose, fasted, healthy volunteers).
With `O=C(Nc1c(Cl)cncc1Cl)c1ccc(OC(F)F)c(OCC2CC2)c1` the AUC(0-inf) was 33.8 ng·h/mL (human; 0.25 mg; single dose, fasted).
For `CCc1nc2c(C)cc(N3CCN(CC(=O)N4CC(O)C4)CC3)cn2c1N(C)c1nc(-c2ccc(F)cc2)c(C#N)s1`, the AUC(0-inf) was 16400 ng·h/mL (human; 300 mg; fed, healthy volunteers).
